In ChEMBL document CHEMBL3867441, “Boesenberols, Pimarane Diterpenes with TRAIL-Resistance-Overcoming Activity from Boesenbergia pandurata” (J Nat Prod, 2016):
Activity calls are given as the source filed them. The calls are words filed in the database; no cut-off is given here.

Experiments:
[1] = test system: AGS; experiment: Potentiation of TRAIL-induced cytotoxicity against human AGS cells assessed as reduction in cell viability at 10 to 30 uM measured after 24 hrs by FMCA method; type: functional, cell-based
Method in brief: (§1)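 FMCA viability assay in TRAIL-resistant AGS cells or HEK293 cells (HEK293 in DMEM, 10% FBS, 1% penicillin-streptomycin). Cells are seeded at 6 × 10^3 per well, left 24 h at 37 °C in 5% CO2, then exposed to test sample at several doses with or without TRAIL (100 ng/mL) for 24 h. Cells are PBS-washed and given […] (10 μg/mL) in PBS for 1 h at 37 °C. Fluorescence is read at ex 485/em 538 nm. Means ± SD, n = 4; luteolin is the positive control and DMSO the negative control.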

[2] = test system: AGS; experiment: Potentiation of TRAIL-induced apoptosis in human AGS cells assessed as increase in cleaved caspase3 level at 16 uM measured after 24 hrs by Western blot analysis; type: functional
Method in brief: (§2)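 Western blot in AGS cells for cleaved caspases-3, -8 and -9. Cells are seeded for 24 h, then given compound at 16 μM, TRAIL (100 ng/mL), or both together for 24 h. Lysates are made in the Tris/Triton/deoxycholate lysis buffer with protease inhibitors and run on 12.5% SDS-PAGE. Proteins are transferred to PVDF, immunodetected with HRP secondary antibodies and read by ECL chemiluminescence.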

[3] = test system: AGS; experiment: Potentiation of TRAIL-induced cytotoxicity in human AGS cells assessed as reduction in cell viability at 5 to 25 uM measured after 24 hrs by FMCA method; type: functional, cell-based; method in brief: as §1
[4] = Downregulation of GSK-3beta protein expression in human AGS cells measured after 24 hrs by Western blot analysis; type: functional, cell-based
Method in brief: (§3)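 Western blot in AGS cells. Cells are seeded for 24 h and treated with compound at the indicated concentrations for 24 h. Lysis is in Tris·HCl (20 mM, pH 7.4), NaCl 150 mM, 0.5% Triton X-100, 0.5% deoxycholate, EDTA 10 mM, orthovanadate 1 mM, NaF 0.1 mM and protease inhibitors. Proteins are run on 12.5% SDS-PAGE and transferred to PVDF, blocked in 5% milk/TBST, probed with primary and then HRP secondary antibodies, and detected by ECL. β-Actin is the internal control.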

[5] = Downregulation of c-FLIP expression in human AGS cells at 8 to 24 uM measured after 24 hrs by Western blot analysis; type: functional, cell-based; method in brief: as §3
[6] = Upregulation of cleaved caspase9 expression in human AGS cells at 8 to 24 uM measured after 24 hrs by Western blot analysis; type: functional, cell-based; method in brief: as §3
[7] = Upregulation of Fas protein expression in human AGS cells measured after 24 hrs by Western blot analysis; type: functional, cell-based; method in brief: as §3
[8] = Upregulation of Bax protein expression in human AGS cells at 8 to 24 uM measured after 24 hrs by Western blot analysis; type: functional, cell-based; method in brief: as §3
[9] = Cytotoxicity against HEK293 cells assessed as reduction in cell viability up to 30 uM measured after 24 hrs in presence of TRIAL by FMCA method; type: toxicity, cell-based; details: human, hek293, 24 h; method in brief: as §1
[10] = Upregulation of CHOP expression in human AGS cells measured after 24 hrs by Western blot analysis; type: functional, cell-based; method in brief: as §3
[11] = Downregulation of Bcl2 protein expression in human AGS cells measured after 24 hrs by Western blot analysis; type: functional, cell-based; method in brief: as §3
[12] = Upregulation of DR4 protein expression in human AGS cells measured after 24 hrs by Western blot analysis; type: functional, cell-based; method in brief: as §3
[13] = test system: AGS; experiment: Potentiation of TRAIL-induced apoptosis in human AGS cells assessed as increase in cleaved caspase8 level at 16 uM measured after 24 hrs by Western blot analysis; type: functional; method in brief: as §2
[14] = test system: AGS; experiment: Induction of apoptosis in human AGS cells assessed as cleaved caspase3 level at 16 uM measured after 24 hrs by Western blot analysis relative to control; type: functional; method in brief: as §2
[15] = test system: AGS; experiment: Induction of apoptosis in human AGS cells assessed as cleaved caspase8 level at 16 uM measured after 24 hrs by Western blot analysis relative to control; type: functional; method in brief: as §2
[16] = Upregulation of cleaved caspase-8 expression in human AGS cells at 8 to 24 uM measured after 24 hrs by Western blot analysis; type: functional, cell-based; method in brief: as §3
[17] = Upregulation of p53 protein expression in human AGS cells measured after 24 hrs by Western blot analysis; type: functional, cell-based; method in brief: as §3
[18] = test system: AGS; experiment: Potentiation of TRAIL-induced apoptosis in human AGS cells assessed as increase in cleaved caspase9 level at 16 uM measured after 24 hrs by Western blot analysis; type: functional; method in brief: as §2
[19] = Upregulation of DR5 protein expression in human AGS cells measured after 24 hrs by Western blot analysis; type: functional, cell-based; method in brief: as §3
[20] = test system: AGS; experiment: Induction of apoptosis in human AGS cells assessed as cleaved caspase9 level at 16 uM measured after 24 hrs by Western blot analysis relative to control; type: functional; method in brief: as §2
[21] = Upregulation of cleaved caspase3 expression in human AGS cells at 8 to 24 uM measured after 24 hrs by Western blot analysis; type: functional, cell-based; method in brief: as §3
[22] = test system: AGS; experiment: Potentiation of TRAIL-induced cytotoxicity against human AGS cells assessed as reduction in cell viability at 10 to 40 uM measured after 24 hrs by FMCA method; type: functional, cell-based; method in brief: as §1
[23] = test system: AGS; experiment: Potentiation of TRAIL-induced cytotoxicity against human AGS cells assessed as reduction in cell viability at 20 to 80 uM measured after 24 hrs by FMCA method; type: functional, cell-based; method in brief: as §1
[24] = test system: AGS; experiment: Potentiation of TRAIL-induced cytotoxicity against human AGS cells assessed as reduction in cell viability at 10 to 50 uM measured after 24 hrs by FMCA method; type: functional, cell-based; method in brief: as §1
[25] = test system: AGS; experiment: Potentiation of TRAIL-induced cytotoxicity against human AGS cells assessed as reduction in cell viability at 40 to 120 uM measured after 24 hrs by FMCA method; type: functional, cell-based; method in brief: as §1
[26] = test system: AGS; experiment: Potentiation of TRAIL-induced cytotoxicity against human AGS cells assessed as reduction in cell viability at 20 to 60 uM measured after 24 hrs by FMCA method; type: functional, cell-based; method in brief: as §1
[27] = test system: AGS; experiment: Potentiation of TRAIL-induced cytotoxicity against human AGS cells assessed as reduction in cell viability at 5 to 30 uM measured after 24 hrs by FMCA method; type: functional, cell-based; method in brief: as §1

## C=C[C@]1(C)C=C2[C@H](O)[C@@H](OC(C)=O)[C@H]3C(C)(C)CC[C@H](O)[C@]3(C)[C@@]2(O)CC1
[1]
  Activity: Active

## C=C[C@]1(C)C=C2C[C@@H](OC(C)=O)[C@H]3C(C)(C)CC[C@H](O)[C@]3(C)[C@@]2(O)CC1
[2]
  Activity: 68%
[3]
  Activity: Active
[4]
  Activity: Dose-dependent effect
[5]
  Activity: Active
[6]
  Activity: Active
[7]
  Activity: Dose-dependent effect
[8]
  Activity: Active
[9]
  Activity: Non-Toxic
[10]
  Activity: Dose-dependent effect
[11]
  Activity: Dose-dependent effect
[12]
  Activity: Dose-dependent effect
[13]
  Activity: 65%
[14]
  Activity: 0%
[15]
  Activity: 0%
[16]
  Activity: Active
[17]
  Activity: Dose-dependent effect
[18]
  Activity: 75%
[19]
  Activity: Dose-dependent effect
[20]
  Activity: 15%
[21]
  Activity: Active

## C=C[C@@]1(C)CCC2=C([C@H](OC)[C@@H](O)[C@H]3C(C)(C)CCC[C@]23C)[C@@H]1OC
[1]
  Activity: Active

## C=C[C@]1(C)C=C2C[C@@H](OC(C)=O)[C@H]3C(C)(C)CCC(=O)[C@]3(C)[C@@]2(O)CC1
[22]
  Activity: Active

## CC1=C[C@@H](O)[C@H](C(C)C)CC1=O
[23]
  Activity: Active

## C=C[C@]1(C)C=C2[C@@H](O)C[C@H]3C(C)(C)CCC[C@]3(C)[C@@]2(O)[C@H](O)C1
[1]
  Activity: Active

## C=C[C@@]1(C)CCC2=C(C[C@@H](O)[C@H]3C(C)(C)CCC[C@]23C)[C@H]1O
[24]
  Activity: Active

## C=C[C@@]1(C)CCC2=C(C[C@@H](O)[C@H]3C(C)(C)CC[C@H](O)[C@]23C)C1=O
[23]
  Activity: Active

## C=C[C@]1(C)C=C2[C@H](O)[C@@H](OC(C)=O)[C@H]3C(C)(C)CCC[C@]3(C)[C@@]2(O)CC1
[1]
  Activity: Active

## C=C[C@@]1(C)CCC2=C([C@H]1OC)[C@H](OC)[C@@H](O)[C@H]1C(C)(C)CCC[C@]21C
[22]
  Activity: Active

## C=C[C@]1(C)C=C2C[C@@H](O)[C@H]3C(C)(C)CC[C@H](O)[C@]3(C)[C@@]2(O)CC1
[25]
  Activity: Active

## C=C[C@]1(C)C=C2CC[C@H]3C(C)(C)C[C@H](O)[C@H](O)[C@]3(C)[C@H]2CC1
[1]
  Activity: Active

## C=C[C@]1(C)C=C2[C@H](O)C[C@H]3C(C)(C)CC[C@H](O)[C@]3(C)[C@@]2(O)CC1
[26]
  Activity: Active

## C=C[C@]1(C)C=C2C[C@@H](O)[C@H]3C(C)(C)CCC(=O)[C@]3(C)[C@@]2(O)CC1
[22]
  Activity: Active

## C=C[C@@]1(C)C=C2CC[C@H]3C(C)(C)CC[C@H](O)[C@]3(C)[C@H]2[C@H](O)C1
[1]
  Activity: Active

## C=C[C@@]1(C)CCC2=C([C@H](O)[C@@H](O)[C@H]3C(C)(C)CCC[C@]23C)[C@@H]1OC
[26]
  Activity: Active

## C=C[C@]1(C)C=C2C[C@@H](O)[C@H]3C(C)(C)[C@H](O)C[C@H](O)[C@]3(C)[C@H]2CC1
[24]
  Activity: Active

## C=C[C@]1(C)C=C2CC[C@H]3C(C)(C)CC[C@H](O)[C@]3(C)[C@@]2(O)CC1
[27]
  Activity: Active
